According to ChEMBL document CHEMBL3826892, “Second-Generation Phenylthiazole Antibiotics with Enhanced Pharmacokinetic Properties” (J Med Chem, 2016):
≈ marks a conversion by molar mass, not a printed value.

Assays:
Staphylococcus aureus [1] = assay: Antimicrobial activity against methicillin-resistant Staphylococcus aureus RCMB 2658 clinical isolate after 20 hrs by broth microdilution method; format: functional; conditions: RCMB 2658, 20 h
In short: (§1)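 CLSI broth microdilution in cation-adjusted Mueller Hinton broth. Compounds were serially diluted in triplicate and plates held at 37 °C for 20 h. MIC was taken by eye as the lowest concentration with no visible growth, and the average of the triplicate determinations is reported.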

Enterococcus faecium [2] = assay: Bactericidal activity against vancomycin-resistant Enterococcus faecium ATCC 700221 after 20 hrs by broth microdilution method; format: functional; conditions: ATCC 700221, 20 h
Staphylococcus aureus [3] = assay: Antimicrobial activity against methicillin-resistant Staphylococcus aureus USA400 NRS123 clinical isolate after 20 hrs by broth microdilution method; format: functional; conditions: USA400 NRS123, 20 h; in short: as §1
Staphylococcus aureus [4] = assay: Bactericidal activity against methicillin-resistant Staphylococcus aureus USA300 NRS384 clinical isolate after 20 hrs by broth microdilution method; format: functional; conditions: USA300 NRS384, 20 h
Staphylococcus aureus [5] = assay: Bactericidal activity against methicillin-resistant Staphylococcus aureus NRS119 clinical isolate after 20 hrs by broth microdilution method; format: functional; conditions: NRS119, 20 h
Staphylococcus aureus [6] = assay: Antimicrobial activity against methicillin-resistant Staphylococcus aureus USA200 NRS383 clinical isolate after 20 hrs by broth microdilution method; format: functional; conditions: USA200 NRS383, 20 h; in short: as §1
Staphylococcus aureus [7] = assay: Bactericidal activity against methicillin-resistant Staphylococcus aureus USA400 NRS123 clinical isolate after 20 hrs by broth microdilution method; format: functional; conditions: USA400 NRS123, 20 h
Staphylococcus aureus [8] = assay: Antimicrobial activity against methicillin-resistant Staphylococcus aureus NRS119 clinical isolate after 20 hrs by broth microdilution method; format: functional; conditions: NRS119, 20 h; in short: as §1
Staphylococcus aureus [9] = assay: Bactericidal activity against methicillin-resistant Staphylococcus aureus USA100 NRS382 clinical isolate after 20 hrs by broth microdilution method; format: functional; conditions: USA100 NRS382, 20 h
Staphylococcus aureus [10] = assay: Antimicrobial activity against methicillin-resistant Staphylococcus aureus USA300 NRS384 clinical isolate after 20 hrs by broth microdilution method; format: functional; conditions: USA300 NRS384, 20 h; in short: as §1
Staphylococcus aureus [11] = assay: Bactericidal activity against vancomycin-resistant Staphylococcus aureus 10 clinical isolate after 20 hrs by broth microdilution method; format: functional; conditions: isolate 10, 20 h
Staphylococcus aureus [12] = assay: Antimicrobial activity against methicillin-sensitive Staphylococcus aureus NRS72 clinical isolate after 20 hrs by broth microdilution method; format: functional; conditions: NRS72, 20 h; in short: as §1
Staphylococcus aureus [13] = assay: Antimicrobial activity against vancomycin-resistant Staphylococcus aureus 10 clinical isolate after 20 hrs by broth microdilution method; format: functional; conditions: isolate 10, 20 h; in short: as §1
Staphylococcus aureus [14] = assay: Bactericidal activity against methicillin-sensitive Staphylococcus aureus NRS72 clinical isolate after 20 hrs by broth microdilution method; format: functional; conditions: NRS72, 20 h
Enterococcus faecium [15] = assay: Antimicrobial activity against vancomycin-resistant Enterococcus faecium ATCC 700221 after 20 hrs by broth microdilution method; format: functional; conditions: ATCC 700221, 20 h; in short: as §1
Staphylococcus aureus [16] = assay: Antimicrobial activity against methicillin-resistant Staphylococcus aureus USA100 NRS382 clinical isolate after 20 hrs by broth microdilution method; format: functional; conditions: USA100 NRS382, 20 h; in short: as §1
Staphylococcus aureus [17] = assay: Bactericidal activity against methicillin-resistant Staphylococcus aureus USA200 NRS383 clinical isolate after 20 hrs by broth microdilution method; format: functional; conditions: USA200 NRS383, 20 h
Staphylococcus aureus [18] = assay: Bactericidal activity against methicillin-resistant Staphylococcus aureus USA300 assessed as time required to reduce bacterial inoculum to zero colony forming units at 3 times MIC by time kill assay; format: functional
In short: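 Samples taken at 2, 4, 6, 8, 10, 12 and 24 h were serially diluted in PBS and plated on trypticase soy agar. Viable CFU/mL were counted after at least 16 h at 37 °C.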

[19] = Aqueous solubility of the compound in PBS after 2 hrs by turbidity assay; format: physicochemical
In short: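 Serial dilutions were made […] and diluted 100-fold into PBS. After 2 h, turbidity was read at 540 nm with pre-addition background subtracted. Turbidity was taken as absorbance > blank mean + 3 SD. Solubility limit is the highest concentration with no turbidity.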

Cc1nc(-c2ccc(/C=C/C3CCCC3)cc2)sc1-c1ccnc(N)n1
MIC (Staphylococcus aureus [1]): 3.12 µg/mL (≈ 8.61 µM)

CC(=O)NC[C@H]1CN(c2ccc(N3CCOCC3)c(F)c2)C(=O)O1 [LINEZOLID]
MBC (Enterococcus faecium [2]): 32 µg/mL (≈ 94.9 µM) | MIC (Staphylococcus aureus [3]): 1 µg/mL (≈ 2.96 µM) | MBC (Staphylococcus aureus [4]): 4 µg/mL (≈ 11.9 µM) | MBC (Staphylococcus aureus [5]): > 64 µg/mL | MIC (Staphylococcus aureus [6]): 1 µg/mL (≈ 2.96 µM) | MBC (Staphylococcus aureus [7]): 16 µg/mL (≈ 47.4 µM) | MIC (Staphylococcus aureus [8]): 32 µg/mL (≈ 94.9 µM) | MBC (Staphylococcus aureus [9]): 8 µg/mL (≈ 23.7 µM) | MIC (Staphylococcus aureus [10]): 1 µg/mL (≈ 2.96 µM) | MBC (Staphylococcus aureus [11]): 2 µg/mL (≈ 5.93 µM) | MIC (Staphylococcus aureus [12]): 1 µg/mL (≈ 2.96 µM) | MIC (Staphylococcus aureus [13]): 1 µg/mL (≈ 2.96 µM) | MBC (Staphylococcus aureus [14]): 2 µg/mL (≈ 5.93 µM) | MIC (Enterococcus faecium [15]): 1 µg/mL (≈ 2.96 µM) | MIC (Staphylococcus aureus [16]): 1 µg/mL (≈ 2.96 µM) | MBC (Staphylococcus aureus [17]): 32 µg/mL (≈ 94.9 µM)

CCCCc1ccc(-c2nc(C)c(-c3ccnc(N4CCCC4)n3)s2)cc1
MIC (Staphylococcus aureus [1]): > 25 µg/mL

CN[C@@H](CC(C)C)C(=O)N[C@H]1C(=O)N[C@@H](CC(N)=O)C(=O)N[C@H]2C(=O)N[C@H]3C(=O)N[C@H](C(=O)N[C@@H](C(=O)O)c4cc(O)cc(O)c4-c4cc3ccc4O)[C@H](O)c3ccc(c(Cl)c3)Oc3cc2cc(c3O[C@H]2O[C@@H](CO)[C@H](O)[C@@H](O)[C@@H]2O[C@@H]2C[C@@](C)(N)[C@@H](O)[C@@H](C)O2)Oc2ccc(cc2Cl)[C@H]1O
MBC (Enterococcus faecium [2]): > 64 µg/mL | Time (Staphylococcus aureus [18]): 24 h | MBC (Staphylococcus aureus [4]): 1 µg/mL (≈ 0.69 µM) | MBC (Staphylococcus aureus [5]): 1 µg/mL (≈ 0.69 µM) | MBC (Staphylococcus aureus [7]): 1 µg/mL (≈ 0.69 µM) | MBC (Staphylococcus aureus [9]): 1 µg/mL (≈ 0.69 µM) | MBC (Staphylococcus aureus [11]): > 64 µg/mL | MIC (Staphylococcus aureus [13]): > 64 µg/mL | MBC (Staphylococcus aureus [14]): 2 µg/mL (≈ 1.38 µM) | MIC (Enterococcus faecium [15]): > 64 µg/mL | MBC (Staphylococcus aureus [17]): 1 µg/mL (≈ 0.69 µM)

Cc1nc(-c2ccc(I)cc2)sc1-c1ccnc(N)n1
MIC (Staphylococcus aureus [1]): > 25 µg/mL

Cc1nc(-c2ccc(C3=CCCCCC3)cc2)sc1-c1ccnc(N)n1
MIC (Staphylococcus aureus [1]): 3.12 µg/mL (≈ 8.61 µM)

Cc1nc(-c2ccc(-c3ccoc3)cc2)sc1-c1ccnc(N)n1
solubility kinetic at 2 h [19]: 13 µM (≈ 4.35 µg/mL) | MIC (Staphylococcus aureus [1]): 7.8 µg/mL (≈ 23.3 µM)

Cc1nc(-c2ccc(C3=CCC(C)C3)cc2)sc1-c1ccnc(N)n1 (configuration not stated)
MIC (Staphylococcus aureus [1]): 3.8 µg/mL (≈ 10.9 µM)

CCCCc1ccc(-c2nc(C)c(-c3ccnc(NC#N)n3)s2)cc1
MIC (Staphylococcus aureus [1]): 18.7 µg/mL (≈ 53.5 µM)

Cc1nc(-c2ccc(C=C3CCCCC3)cc2)sc1-c1ccnc(N)n1
MIC (Staphylococcus aureus [1]): 1.56 µg/mL (≈ 4.3 µM)

CCCCc1ccc(-c2nc(C)c(-c3ccnc(NC)n3)s2)cc1
MIC (Staphylococcus aureus [1]): > 25 µg/mL

CCCCc1ccc(-c2nc(C)c(-c3ccnc(NC(N)=S)n3)s2)cc1
MIC (Staphylococcus aureus [1]): > 25 µg/mL

CCCCc1ccc(-c2nc(C)c(-c3ccnc(NC(=N)N(C)C)n3)s2)cc1
solubility kinetic at 2 h [19]: 53 µM (≈ 20.9 µg/mL) | MIC (Staphylococcus aureus [1]): 0.78 µg/mL (≈ 1.98 µM)

CCCCc1ccc(-c2nc(C)c(C(=O)/C=C/N(C)C)s2)cc1
MIC (Staphylococcus aureus [1]): > 25 µg/mL

CCCCc1ccc(-c2nc(C)c(-c3ccnc(N=C(N(C)C)N(C)C)n3)s2)cc1
MIC (Staphylococcus aureus [1]): > 25 µg/mL
